Source: ChEMBL document CHEMBL1137674, “Synthesis and antibacterial evaluation of novel 4-alkyl substituted phenyl beta-aldehyde ketone derivatives” (2009)
≈ marks a conversion by molar mass, not a printed value.

Tests used:
Assay type in all cases: functional
[1] = test system: Escherichia coli; assay: Antimicrobial activity against Escherichia coli ATCC 25922 after 16 to 18 hrs by agar dilution method
Method in brief: (§1)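 Agar dilution following NCCLS/CLSI, with twofold serial dilutions of the compounds and reference drugs in Mueller-Hinton agar. Inocula were overnight cultures (16-18 h, 37 °C) adjusted to 0.5 McFarland. Compounds were dissolved in DMSO, which served as the control. MIC was taken as the lowest concentration preventing viable growth after 16-18 h incubation.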

[2] = test system: Pseudomonas aeruginosa; assay: Antimicrobial activity against Pseudomonas aeruginosa ATCC 27853 after 16 to 18 hrs by agar dilution method; method in brief: as §1
[3] = test system: Staphylococcus aureus; assay: Antimicrobial activity against Staphylococcus aureus ATCC 25923 after 16 to 18 hrs by agar dilution method; method in brief: as §1
[4] = test system: Staphylococcus aureus; assay: Antimicrobial activity against Staphylococcus aureus isolate 1 after 16 to 18 hrs by agar dilution method
[5] = test system: Staphylococcus aureus; assay: Antimicrobial activity against Staphylococcus aureus isolate 8 after 16 to 18 hrs by agar dilution method
Method in brief: (§2)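 Agar dilution MIC on Mueller-Hinton agar with the test agents mixed into the medium. MIC was read as the lowest concentration preventing viable growth after 16–18 h incubation.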

[6] = test system: Staphylococcus aureus; assay: Antimicrobial activity against Staphylococcus aureus isolate 5 after 16 to 18 hrs by agar dilution method
[7] = test system: Staphylococcus aureus; assay: Antimicrobial activity against Staphylococcus aureus isolate 9 after 16 to 18 hrs by agar dilution method
[8] = test system: Staphylococcus aureus; assay: Antimicrobial activity against Staphylococcus aureus isolate 10 after 16 to 18 hrs by agar dilution method
[9] = test system: Staphylococcus aureus; assay: Antimicrobial activity against Staphylococcus aureus isolate 4 after 16 to 18 hrs by agar dilution method
[10] = test system: Staphylococcus aureus; assay: Antimicrobial activity against methicillin-resistant Staphylococcus aureus isolate 4 after 16 to 18 hrs by agar dilution method; method in brief: as §2
[11] = test system: Staphylococcus aureus; assay: Antimicrobial activity against Staphylococcus aureus isolate 2 after 16 to 18 hrs by agar dilution method; method in brief: as §2
[12] = test system: Staphylococcus aureus; assay: Antimicrobial activity against Staphylococcus aureus isolate 3 after 16 to 18 hrs by agar dilution method
[13] = test system: Staphylococcus aureus; assay: Antimicrobial activity against methicillin-resistant Staphylococcus aureus isolate 1 after 16 to 18 hrs by agar dilution method; method in brief: as §2
[14] = test system: Staphylococcus aureus; assay: Antimicrobial activity against methicillin-resistant Staphylococcus aureus isolate 3 after 16 to 18 hrs by agar dilution method; method in brief: as §2
[15] = test system: Staphylococcus aureus; assay: Antimicrobial activity against Staphylococcus aureus isolate 6 after 16 to 18 hrs by agar dilution method
[16] = test system: Staphylococcus aureus; assay: Antimicrobial activity against methicillin-resistant Staphylococcus aureus isolate 5 after 16 to 18 hrs by agar dilution method; method in brief: as §2
[17] = test system: Staphylococcus aureus; assay: Antimicrobial activity against methicillin-resistant Staphylococcus aureus isolate 2 after 16 to 18 hrs by agar dilution method; method in brief: as §2
[18] = test system: Staphylococcus aureus; assay: Antimicrobial activity against Staphylococcus aureus isolate 7 after 16 to 18 hrs by agar dilution method; method in brief: as §2

MIC [1] [µg/mL] | MIC [2] [µg/mL] | MIC [3] [µg/mL] | SMILES | other results
> 64 | > 64 | 4 (≈ 15.3 µM) | CCCCCc1ccc(C(=O)C/C=N/OCC)cc1 | –
64 (≈ 259 µM) | 64 (≈ 259 µM) | 4 (≈ 16.2 µM) | CCCCCc1ccc(C(=O)C/C=N/OC)cc1 | –
– | – | – | CCCCCCCCCC(=O)CC(O)S(=O)(=O)[O-].[Na+] (configuration not stated) [SODIUM HOUTTUYFONATE] | MIC [4]: 64 µg/mL; MIC [5]: 64 µg/mL; MIC [6]: 32 µg/mL; MIC [7]: 64 µg/mL; MIC [8]: 32 µg/mL; MIC [9]: 64 µg/mL; MIC [11]: 64 µg/mL; MIC [12]: 64 µg/mL; MIC [15]: 64 µg/mL; MIC [18]: 64 µg/mL
> 64 | > 64 | 64 (≈ 210 µM) | CCCCCc1ccc(/C(C/C=N/OCC)=N\OCC)cc1 | –
> 64 | > 64 | 64 (≈ 361 µM) | CO/N=C/CC(=O)c1ccccc1 | –
> 64 | > 64 | 64 (≈ 232 µM) | CCCCCc1ccc(/C(C/C=N/OC)=N\OC)cc1 | –
> 64 | > 64 | > 64 | NC(=S)N/N=C/CC(=O)c1ccccc1 | –
> 64 | > 64 | > 64 | Cc1ccc(C(=O)C/C=N/NC(N)=S)cc1 | –
> 64 | > 64 | > 64 | Cc1ccc(C(=O)CC=O)cc1 | –
> 64 | > 64 | 32 (≈ 116 µM) | CCO/N=C(/C/C=N/OCC)c1ccc(C(C)C)cc1 | –
> 64 | > 64 | > 64 | O=CCC(=O)c1ccccc1 | –
> 64 | > 64 | 64 (≈ 392 µM) | O=C(C/C=N/O)c1ccccc1 | –
64 (≈ 312 µM) | 64 (≈ 312 µM) | 4 (≈ 19.5 µM) | CCO/N=C/CC(=O)c1ccc(C)cc1 | –
> 64 | > 64 | > 64 | NC(=O)N/N=C/CC(=O)c1ccccc1 | –
> 64 | > 64 | 4 (≈ 18.2 µM) | CCO/N=C/CC(=O)c1ccc(CC)cc1 | –
> 64 | > 64 | 32 (≈ 122 µM) | CCO/N=C(/C/C=N/OCC)c1ccc(CC)cc1 | –
> 64 | > 64 | 4 (≈ 19.5 µM) | CCc1ccc(C(=O)C/C=N/OC)cc1 | –
> 64 | > 64 | > 64 | CCCCCc1ccc(C(=O)CC(O)S(=O)(=O)[O-])cc1.[Na+] (configuration not stated) | –
> 64 | > 64 | 64 (≈ 361 µM) | Cc1ccc(C(=O)C/C=N/O)cc1 | –
> 64 | > 64 | 32 (≈ 137 µM) | CCc1ccc(/C(C/C=N/OC)=N\OC)cc1 | –
> 64 | > 64 | 32 (≈ 129 µM) | CO/N=C(/C/C=N/OC)c1ccc(C(C)C)cc1 | –
> 64 | > 64 | > 64 | Cc1ccc(C(=O)C/C=N/NC(N)=O)cc1 | –
> 64 | > 64 | > 64 | CC(C)c1ccc(C(=O)CC(O)S(=O)(=O)[O-])cc1.[Na+] (configuration not stated) | –

SMILES | MIC [1] [µg/mL] | MIC [2] [µg/mL] | MIC [3] [µg/mL] | other results
CCO/N=C/CC(=O)c1ccc(C(C)C)cc1 | > 64 | > 64 | 1 (≈ 4.29 µM) | MIC [4]: 4 µg/mL (≈ 17.1 µM); MIC [5]: 8 µg/mL (≈ 34.3 µM); MIC [6]: 1 µg/mL (≈ 4.29 µM); MIC [7]: 4 µg/mL (≈ 17.1 µM); MIC [8]: 4 µg/mL (≈ 17.1 µM); MIC [9]: 2 µg/mL (≈ 8.57 µM); MIC [10]: 16 µg/mL (≈ 68.6 µM); MIC [11]: 16 µg/mL (≈ 68.6 µM); MIC [12]: 4 µg/mL (≈ 17.1 µM); MIC [13]: 16 µg/mL (≈ 68.6 µM); MIC [14]: 8 µg/mL (≈ 34.3 µM); MIC [15]: 4 µg/mL (≈ 17.1 µM); MIC [16]: 8 µg/mL (≈ 34.3 µM); MIC [17]: 8 µg/mL (≈ 34.3 µM); MIC [18]: 8 µg/mL (≈ 34.3 µM)
C[C@H]1COc2c(N3CCN(C)CC3)c(F)cc3c(=O)c(C(=O)O)cn1c23.C[C@H]1COc2c(N3CCN(C)CC3)c(F)cc3c(=O)c(C(=O)O)cn1c23.O [LEVOFLOXACIN] | 0.025 | 0.5 | 0.25 | MIC [4]: 0.25 µg/mL; MIC [5]: 0.25 µg/mL; MIC [6]: 0.125 µg/mL; MIC [7]: 0.25 µg/mL; MIC [8]: 0.5 µg/mL; MIC [9]: 0.25 µg/mL; MIC [10]: 16 µg/mL; MIC [11]: 0.5 µg/mL; MIC [12]: 0.25 µg/mL; MIC [13]: 8 µg/mL; MIC [14]: 16 µg/mL; MIC [15]: 0.5 µg/mL; MIC [16]: 16 µg/mL; MIC [17]: 8 µg/mL; MIC [18]: 0.25 µg/mL
CO/N=C/CC(=O)c1ccc(C(C)C)cc1 | > 64 | > 64 | 2 (≈ 9.12 µM) | MIC [10]: 8 µg/mL (≈ 36.5 µM); MIC [13]: 8 µg/mL (≈ 36.5 µM); MIC [14]: 8 µg/mL (≈ 36.5 µM); MIC [16]: 4 µg/mL (≈ 18.2 µM); MIC [17]: 8 µg/mL (≈ 36.5 µM)
CO/N=C/CC(=O)c1ccc(C)cc1 | 64 (≈ 335 µM) | 64 (≈ 335 µM) | 4 (≈ 20.9 µM) | MIC [10]: 8 µg/mL (≈ 41.8 µM); MIC [13]: 8 µg/mL (≈ 41.8 µM); MIC [14]: 8 µg/mL (≈ 41.8 µM); MIC [16]: 8 µg/mL (≈ 41.8 µM); MIC [17]: 8 µg/mL (≈ 41.8 µM)
CCCCCCCCCC(=O)CC=O [HOUTTUYNIN] | – | – | 32 (≈ 161 µM) | MIC [10]: 16 µg/mL (≈ 80.7 µM); MIC [13]: 16 µg/mL (≈ 80.7 µM); MIC [14]: 16 µg/mL (≈ 80.7 µM); MIC [16]: 16 µg/mL (≈ 80.7 µM); MIC [17]: 16 µg/mL (≈ 80.7 µM)
CC[C@H]1OC(=O)[C@H](C)[C@@H](O[C@H]2C[C@@](C)(OC)[C@@H](O)[C@H](C)O2)[C@H](C)[C@@H](O[C@@H]2O[C@H](C)C[C@H](N(C)C)[C@H]2O)[C@](C)(OC)C[C@@H](C)C(=O)[C@H](C)[C@@H](O)[C@]1(C)O [CLARITHROMYCIN] | 32 (≈ 42.8 µM) | > 64 | 0.12 (≈ 0.16 µM) | –
